Assay outcomes: PubChem BioAssay, Johns Hopkins Ion Channel Center
Only some compounds are listed: those with a hit (about 2.3% of all), similar ones and a draw of the others.
TRPC6 act – mouse TRPC6 channel activators, primary screen, cell-based, HEK293, membrane potential dye. 0.13% of 310,000 active. Short transient receptor potential channel 6 (Mus musculus), Q61143. B-score at 10 µM. HEK293-TRPC6 membrane potential dye fluorescence; active compounds read high;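 active means B-score of the integrated fluorescence ratio above library mean plus 3 SD, and starting fluorescence ratio within library mean plus 5 SD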;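 further: higher score means more depolarization so channel activation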
TRPC4 agonist – activators of mouse TRPC4 channel, primary screen, Fluo4 calcium, HEK293 TRPC4beta/mu-opioid cells; Fluo4 calcium fluorescence; active compounds read high; B-score at 10 µM; 0.49% of 310,000 active;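 active means B-score above 5 SD of library B-scores, and initial fluorescence ratio not above library mean plus 5 SD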;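 further: positive B-score marks a calcium rise read as TRPC4 activation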
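Incubation: 45 min room-temperature Fluo4 loading, 110 s read / System: HEK293 cells stably co-expressing mouse TRPC4beta and mu-opioid receptor / Signal: Fluo4 fluorescence, kinetic / Control set: buffer (low) and maximal DAMGO (high) / Measure: integrated baseline-normalised fluorescence ratio, converted to per-well B score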
TRPC6 inh – mouse TRPC6 channel inhibitors, primary screen, cell-based, HEK293, membrane potential dye; ACh-evoked depolarization; active compounds read low; B-score at 10 µM; 1.1% of 310,000 active; AID 2553, 2010;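 active means B-score under library mean minus 3 SD, initial fluorescence not abnormally high, positive integrated signal ratio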;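 further: B-score derived from integrated fluorescence ratio over the kinetic read; more negative B-score means stronger inhibition of depolarization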
TRPC4 potent – positive allosteric modulators of TRPC4, primary screen, cell-based, mouse TRPC4beta, HEK293 mu-opioid, Fluo-4 calcium; Short transient receptor potential channel 4 (Mus musculus), Q9QUQ5; 0.42% of 310,000 active; DAMGO EC20, Fluo-4 Ca2+ flux; active compounds read high; B-score at 10 µM;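 active means B-score of calcium response area above 5 SD of library B-scores, with initial fluorescence ratio within 5 SD of library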;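 further: B-score of integrated fluorescence ratio over time as area under calcium response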
TRPC4 block – inhibitors of mouse TRPC4 channel, primary screen, Fluo4 calcium, HEK293 TRPC4beta/mu-opioid cells; DAMGO-evoked Fluo4 calcium flux; active compounds read low; Short transient receptor potential channel 4 (Mus musculus), Q9QUQ5; 0.39% of 300,000 active; B-score at 10 µM;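 active means B-score over 3 SD under the library average, no early fluorescence shift, positive overall ratio signal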
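Assay system: HEK293 cells with stable TRPC4beta plus mu-opioid receptor expression; Probe or stimulus: DAMGO in two steps, submaximal then maximal; Dosing: single-point compound dosing; Measured by: Fluo4 calcium-dye fluorescence, kinetic read; Read-out basis: B score from integrated Fluo4 fluorescence ratio.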
TRPC4 sel inh 2 – second check of whether TRPC6 inhibitors also affect mouse TRPC4. shares compounds with TRPC6 inh. HEK293 TRPC4/MOR, membrane potential dye fluorescence; channel activated by saturating DAMGO dose. inhibition, % at 10 µM. 42% of 920 active;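 active means compounds whose fluorescence signal differed from control wells by over 3 SD, either direction, in both duplicate plates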
TRPC4 spec – mouse TRPC4 modulation by TRPC6 hits, confirmation, selectivity assay for TRPC6 inhibitor project, cell-based, HEK293 TRPC4/mu-opioid, membrane potential dye; AID 2777, 2010; membrane potential fluorescence; activity change, negative = inhibition, % at 10 µM; 61% of 920 active; shares compounds with TRPC6 inh;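 active means rise or fall in signal beyond 3 SD of buffer-only wells in both replicate plates, either sign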;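 further: integrated kinetic ratio of fluorescence range over baseline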
HEK293 MPD ctr 2-1 – nonspecific membrane potential effects, parental HEK293, confirmation, counter-screen for TRPC6 inhibitor project, cell-based, second counter screen. shares compounds with TRPC6 inh. parental HEK293 membrane potential dye fluorescence; maximal acetylcholine challenge after compound addition. signal change vs control, % at 10 µM. 31% of 920 active;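 active means membrane potential signal moving either way by over 3 SD of the maximum-effect control, in both duplicate plates, meaning non-specific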
HEK293 MPD ctr-1 – membrane potential modulation in parental HEK293, confirmation, counter-screen for TRPC6 inhibitor project, cell-based | shares compounds with TRPC6 inh | parental HEK293 membrane potential dye fluorescence | membrane potential signal change, % at 10 µM | 60% of 920 active;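 active means membrane potential signal shifting up or down by more than 3 SD of buffer-only wells, on both duplicate plates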
HEK293 MPD ctr-2 – parental HEK293 membrane potential modulation, confirmation, counter-screen for TRPC6 modulator project, cell-based | shares compounds with TRPC6 inh | membrane potential dye fluorescence | membrane potential signal change, % at 10 µM | 51% of 2,400 active | AID 488924, 2010;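 active means membrane potential signal moves up or down beyond 5 SD from buffer-only wells, on both duplicate plates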
HEK293 MPD ctr 2-2 – parental HEK293 nonspecific activity of TRPC6 modulators, second screen; shares compounds with TRPC6 inh; membrane potential dye fluorescence; after compound, maximal acetylcholine stimulation; 14% of 2,400 active; inhibition, % at 10 µM;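 active means membrane potential signal drops by more than 5 SD from the mean control signal, in both duplicate plates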;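 further: plate controls were acetylcholine ECmax control wells for no effect and buffer only wells for full effect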
TRPC4/MOR mod – TRPC4 modulation by TRPC6 hit compounds, confirmation, selectivity assay for TRPC6 modulator project, cell-based, HEK293 TRPC4/mu-opioid, membrane potential dye, mouse; shares compounds with TRPC6 inh; membrane potential fluorescence; percent change from control (negative = decrease, positive = increase), % at 10 µM; 69% of 2,400 active;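 active means membrane potential signal moved up or down beyond 5 SD of buffer control wells, in both duplicate plates, actives on both sides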;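 further: plate controls were assay buffer wells for no effect and DAMGO maximal-effect wells for full effect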
TRPC4/MOR inh 2 – second selectivity test of TRPC6 modulators against mouse TRPC4; shares compounds with TRPC6 inh; HEK293 TRPC4/mu-opioid, membrane potential dye fluorescence; stimulated with maximal-effect DAMGO; inhibition, % at 10 µM; 55% of 2,400 active;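 active means drop in membrane potential signal beyond 5 SD of the control wells in both duplicate plates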;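 further: TRPC4 counter screen for TRPC6 hits run under conditions tuned for TRPC6 not TRPC4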
TRPC6 block conf – mouse TRPC6 channel inhibitors, confirmation, HEK293 cells, membrane potential dye, duplicate; ACh-evoked depolarization; inhibition, % at 10 µM; 43% of 3,300 active; shares compounds with TRPC6 inh; AID 488960, 2010;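 active means fluorescence ratio falls more than 5 SD below the full-stimulation control mean, in both duplicate runs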;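 further: integrated fluorescence ratio of peak minus minimum over baseline after agonist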
TRPC6 act confirm – mouse TRPC6 channel activators, confirmation, HEK293 cells, membrane potential dye, duplicate | HEK293-TRPC6 membrane potential dye fluorescence, FDSS | shares compounds with TRPC6 inh | 11% of 2,800 active | activation, % at 10 µM;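 active means ratio signal rise beyond 5 SD above unstimulated control wells' mean, seen in both duplicate runs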;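 further: plate controls were buffer EC0 wells for no effect and acetylcholine ECmax response for full effect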
Starred values were filed as active, the others as inactive; i = inactive; nt = no result shown.

SMILES	TRPC6 act	TRPC4 agonist	TRPC6 inh	TRPC4 potent	TRPC4 block	TRPC4 sel inh 2	TRPC4 spec	HEK293 MPD ctr 2-1	HEK293 MPD ctr-1	HEK293 MPD ctr-2	HEK293 MPD ctr 2-2	TRPC4/MOR mod	TRPC4/MOR inh 2	TRPC6 block conf	TRPC6 act confirm
COc1cc(NC(=O)c2cc([N+](=O)[O-])ccc2NC(=O)CN2CCN(c3ccccn3)CC2)cc(OC)c1	i	i	-5.93*	10*	i	nt	nt	nt	nt	i	i	i	40.5%*	i	i
O=C(CNCc1ccccc1)Nc1cccc(Cl)c1Cl	i	i	-6.22*	i	i	nt	nt	nt	nt	i	i	13.5%*	41.0%*	i	nt
Cc1cc(OCc2cc(C(=O)N(C)C(C)c3ccccn3)no2)cc(C)c1Cl (stereo not drawn)	i	i	i	i	i	nt	nt	nt	nt	nt	nt	nt	nt	nt	nt
O=C(CN1C(=O)CCS(=O)(=O)c2ccccc21)Nc1ccccc1F	i	i	i	i	i	nt	nt	nt	nt	nt	nt	nt	nt	nt	nt
CCc1ccc(S(=O)(=O)/N=C2\C=C(Nc3ccc(O)cc3)C(=O)c3ccccc32)cc1	i	i	i	i	i	nt	nt	nt	nt	nt	nt	nt	nt	nt	nt
COc1ccc(/C=C/C(=O)Nc2ccccc2C(=O)NCC(c2ccc(OC)cc2)N(C)C)cc1 (stereo not drawn)	i	48*	-6.82*	i	-7*	12.0%*	49.0%*	i	i	nt	nt	nt	nt	i	i
CC1CCCN(S(=O)(=O)c2ccc(NC(=O)CNC3CCCC3)cc2)C1 (stereo not drawn)	i	i	-6.71*	i	i	54.0%*	i	i	3.2%*	nt	nt	nt	nt	i	i
